Results from ChEMBL document CHEMBL1811785, “Investigations on the 4-quinolone-3-carboxylic acid motif. 4. Identification of new potent and selective ligands for the cannabinoid type 2 receptor with diverse substitution patterns and antihyperalgesic effects in mice” (J Med Chem, 2011).
Calls of active or inactive are those of the source. The rule behind the calls is not given here.

Key:
Cannabinoid receptor 2 = Cannabinoid receptor 2 (Homo sapiens, UniProt P34972); assay: Displacement of [3H]CP-55940 from human recombinant CB2 receptor expressed in HEK cells; assay type: cell-based, HEK293
Cannabinoid receptor 1 = Cannabinoid receptor 1 (Homo sapiens, UniProt P21554); assay: biochemical; assay type: cell-based, HEK293
Homo sapiens = organism: Homo sapiens; assay: Selectivity index, ratio of Ki for human recombinant CB1 receptor to Ki for human recombinant CB2 receptor
[1] = Cytotoxicity against human HepG2 cells assessed as cell viability at 1 uM after 72 hrs by MTT assay; assay type: cell-based; conditions: read-out: Activity
Outline: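 HepG2 cells in DMEM with 10% FBS at 37 °C and 5% CO2 were seeded at 1 × 10⁵ per well and left to attach for 24 h. Compound was added at 1 μM final, diluted from a 1 mM DMSO stock, for 72 h. MTT was then added for 4 h at 37 °C, formazan was dissolved in DMSO and read at 540 nm. Viability = A(test)/A(medium-only control) × 100.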

Mus musculus [2] = assay: Antinociceptive activity in mouse assessed as reduction of formalin-induced nocifensive response at 3 mg/kg, ip administered 15 mins before formalin challenge measured second phase of 20 to 60 mins; assay type: functional, organism-based; design: dose 3 mg/kg
Outline: (§1)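 Mice received compound ip at 1, 3 or 6 mg/kg (or vehicle) 15 min before formalin (1.25% in saline, 30 μL) was injected into the dorsal hindpaw. An observer blind to treatment timed lifting, favoring, licking, shaking and flinching of the injected paw over 0–10 min (early phase) and 20–60 min (late phase). n = 8–10 per group, one treatment per animal. Means ± SEM, ANOVA with Dunnett's test.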

Mus musculus [3] = assay: Antinociceptive activity in ip dosed mouse assessed as reduction of formalin-induced nocifensive response administered 15 mins before formalin challenge measured first phase of 0 to 10 mins; assay type: functional; conditions: read-out: MED; outline: as §1
[4] = biological target: T1, Fatty-acid amide hydrolase 1 (Rattus norvegicus) (UniProt P97612); assay: Inhibition of rat brain FAAH assessed as [14C]-anandamide hydrolysis up to 10 uM
T1 sequence (whole entry): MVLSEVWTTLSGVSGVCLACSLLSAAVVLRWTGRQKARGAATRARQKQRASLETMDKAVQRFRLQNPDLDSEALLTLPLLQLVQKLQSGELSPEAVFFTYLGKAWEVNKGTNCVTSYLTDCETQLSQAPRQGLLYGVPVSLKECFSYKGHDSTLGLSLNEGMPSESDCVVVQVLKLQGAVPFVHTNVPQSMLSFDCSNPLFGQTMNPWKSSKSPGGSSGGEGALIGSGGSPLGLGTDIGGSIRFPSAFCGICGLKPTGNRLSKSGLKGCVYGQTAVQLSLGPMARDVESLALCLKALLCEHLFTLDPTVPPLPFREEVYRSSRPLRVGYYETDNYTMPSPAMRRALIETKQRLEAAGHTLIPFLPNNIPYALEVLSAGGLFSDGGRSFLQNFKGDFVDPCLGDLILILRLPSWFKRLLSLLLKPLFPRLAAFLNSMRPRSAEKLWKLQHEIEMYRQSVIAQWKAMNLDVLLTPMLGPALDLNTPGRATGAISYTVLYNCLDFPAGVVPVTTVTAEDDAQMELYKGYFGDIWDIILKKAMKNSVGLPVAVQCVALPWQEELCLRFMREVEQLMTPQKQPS
Outline: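 Hydrolysis of [¹⁴C]-anandamide by rat brain FAAH-like activity, with compound at 0.1, 1, 5 and 10 μM.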

Mus musculus [5] = assay: Antinociceptive activity in mouse assessed as reduction of formalin-induced nocifensive response at 3 mg/kg, ip administered 15 mins before formalin challenge measured first phase of 0 to 10 mins in presence of CB2 receptor antagonist 1 mg/kg, ip of AM630; assay type: functional, organism-based
Outline: (§2)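 Formalin paw test in mice. AM630 (1 mg/kg, ip) was given 5 min before the compound, and the compound was given ip 15 min before intraplantar-dorsal formalin (1.25% in saline, 30 μL). A blinded observer timed paw lifting, favoring, licking, shaking and flinching at 0–10 and 20–60 min. n = 8–10 per group. Means ± SEM, ANOVA with Dunnett's test.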

COS-7 = assay: Inhibition of MAGL in african green monkey COS7 cells assessed as [14C]-2-arachidonoyl-glycerol hydrolysis up to 10 uM; assay type: cell-based; conditions: Chlorocebus aethiops
Outline: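 COS-7 cell MAGL-like activity measured as hydrolysis of [¹⁴C]-2-arachidonoyl-glycerol, with compound tested at 0.1, 1, 5 and 10 μM.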

Mus musculus [6] = assay: Antinociceptive activity in mouse assessed as reduction of formalin-induced nocifensive response at 6 mg/kg, ip administered 15 mins before formalin challenge measured second phase of 20 to 60 mins; assay type: functional, organism-based; design: dose 6 mg/kg; outline: as §1
Mus musculus [7] = assay: Antinociceptive activity in mouse assessed as reduction of formalin-induced nocifensive response at 6 mg/kg, ip administered 15 mins before formalin challenge measured second phase of 20 to 60 mins in presence of CB2 receptor antagonist 1 mg/kg, ip of AM630; assay type: functional, organism-based; outline: as §2
Mus musculus [8] = assay: Antinociceptive activity in mouse assessed as reduction of formalin-induced nocifensive response at 3 mg/kg, ip administered 15 mins before formalin challenge measured first phase of 0 to 10 mins; assay type: functional, organism-based; design: dose 3 mg/kg; outline: as §1

Cannabinoid receptor 2, sequence (P34972 whole entry): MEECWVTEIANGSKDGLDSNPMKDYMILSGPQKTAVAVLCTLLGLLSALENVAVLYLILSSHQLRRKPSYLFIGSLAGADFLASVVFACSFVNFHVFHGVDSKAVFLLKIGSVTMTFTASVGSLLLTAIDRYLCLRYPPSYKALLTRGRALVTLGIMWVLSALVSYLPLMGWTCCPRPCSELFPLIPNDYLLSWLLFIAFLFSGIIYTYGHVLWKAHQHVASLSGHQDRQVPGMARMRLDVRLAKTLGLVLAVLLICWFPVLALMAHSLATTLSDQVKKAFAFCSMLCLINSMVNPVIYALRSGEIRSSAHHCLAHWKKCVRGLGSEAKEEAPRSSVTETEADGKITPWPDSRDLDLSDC
Cannabinoid receptor 1, sequence (P21554 whole entry): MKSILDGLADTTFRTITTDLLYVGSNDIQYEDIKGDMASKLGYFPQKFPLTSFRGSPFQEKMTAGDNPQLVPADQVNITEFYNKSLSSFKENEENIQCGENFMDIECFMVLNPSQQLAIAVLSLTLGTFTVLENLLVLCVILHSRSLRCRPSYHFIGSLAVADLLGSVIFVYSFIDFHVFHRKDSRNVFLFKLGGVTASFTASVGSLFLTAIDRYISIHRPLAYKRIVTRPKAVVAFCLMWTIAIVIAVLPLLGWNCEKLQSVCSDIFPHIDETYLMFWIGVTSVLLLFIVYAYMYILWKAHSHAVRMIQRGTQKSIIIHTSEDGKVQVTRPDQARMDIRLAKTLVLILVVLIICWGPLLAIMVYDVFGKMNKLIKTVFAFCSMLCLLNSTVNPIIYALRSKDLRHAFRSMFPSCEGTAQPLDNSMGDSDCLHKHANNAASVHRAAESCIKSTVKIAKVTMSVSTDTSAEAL

| SMILES | Ki (Cannabinoid receptor 2) [nM] | Ki (Cannabinoid receptor 1) [nM] | Ratio Ki (Homo sapiens) | viability at 72 h, 1 µM [1] [%] | also measured |
| --- | --- | --- | --- | --- | --- |
| CCCCCn1cc(C(=O)NC23CC4CC(CC(C4)C2)C3)c(=O)c2cc(-c3ccccc3)cc(OC)c21 | 430 | > 10000 | > 23 | > 95 | – |
| CCCCCn1cc(C(=O)NC23CC4CC(CC(C4)C2)C3)c(=O)c2cccc(C)c21 | 0.7 | > 10000 | > 2040 | > 95 | – |
| O=C(NC12CC3CC(CC(C3)C1)C2)c1c[nH]c2c(-c3ccccc3)cccc2c1=O | – | – | 45 | – | – |
| CCCCCn1cc(C(=O)NC23CC4CC(CC(C4)C2)C3)c(=O)c2cccc([N+](=O)[O-])c21 | 1 | 200 | 200 | – | – |
| CCCCCn1cc(C(=O)NC23CC4CC(CC(C4)C2)C3)c(=O)c2cc(-c3ccco3)cc(OC)c21 | 8.5 | > 10000 | > 1180 | > 95 | Activity (Mus musculus [2]): Active; minimal effective dose (Mus musculus [3]): 1 mg/kg; inhibition [4]: inactive; Activity (Mus musculus [5]): inactive; inhibition (COS-7): inactive |
| CCCCCOc1cccc2c(=O)c(C(=O)NC34CC5CC(CC(C5)C3)C4)c[nH]c12 | – | – | 4.3 | – | – |
| O=C(NC12CC3CC(CC(C3)C1)C2)c1cnc2c(-c3ccccc3)cccc2c1O | 220 | > 10000 | – | > 95 | – |
| CCCCCOc1cccc2c(O)c(C(=O)NC34CC5CC(CC(C5)C3)C4)cnc12 | 60 | 260 | – | > 95 | – |
| CCCCCn1cc(C(=O)NC23CC4CC(CC(C4)C2)C3)c(=O)c2cccc(OC)c21 | 0.6 | > 10000 | > 16700 | > 95 | Activity (Mus musculus [6]): Active; inhibition [4]: inactive; Activity (Mus musculus [7]): Active; inhibition (COS-7): inactive |
| CCCCc1[nH]c2ccc(Br)cc2c(=O)c1C(=O)NC12CC3CC(CC(C3)C1)C2 | 1180 | > 10000 | > 8 | – | – |
| CCCCCn1c(=O)c(C(=O)NC23CC4CC(CC(C4)C2)C3)cc2ccccc21 | 0.2 | 31.3 | 157 | – | – |
| CCCCCn1c(=O)c(C(=O)NC23CC4CC(CC(C4)C2)C3)c(O)c2cc(-c3ccco3)ccc21 | 15 | 270 | 18 | > 95 | – |
| CCCCCn1c(=O)c(C(=O)NC23CC4CC(CC(C4)C2)C3)c(O)c2cc(Br)ccc21 | 29.4 | > 10000 | > 340 | > 95 | Activity (Mus musculus [8]): Active; Activity (Mus musculus [2]): Active; inhibition [4]: inactive; Activity (Mus musculus [5]): inactive; inhibition (COS-7): inactive |
| COc1cccc2c(O)c(C(=O)NC34CC5CC(CC(C5)C3)C4)cnc12 | 3440 | > 10000 | – | – | – |
| COc1cccc2c(=O)c(C(=O)NC34CC5CC(CC(C5)C3)C4)c[nH]c12 | – | – | > 2.9 | – | – |
| CCCCCn1cc(C(=O)NC23CC4CC(CC(C4)C2)C3)c(=O)c2cc(Br)cc(OC)c21 | 22.9 | > 10000 | > 437 | > 95 | – |
| CCC1COc2cccc3c(=O)c(C(=O)NC45CC6CC(CC(C6)C4)C5)cn1c23 (stereo not given) | 6.9 | 1000 | 145 | > 95 | Activity (Mus musculus [2]): Active; minimal effective dose (Mus musculus [3]): 1 mg/kg; inhibition [4]: inactive; Activity (Mus musculus [5]): Active; inhibition (COS-7): inactive |
| CCCCc1[nH]c2ccc(-c3ccco3)cc2c(=O)c1C(=O)NC12CC3CC(CC(C3)C1)C2 | 133 | > 10000 | > 75 | > 95 | – |
